Most compounds without a hit are left out; they make up all but 1.8% or so of the library.
hiPSC survival – increases survival of single human iPS cells. survival enhancement, % at 20 µM. AID 602274. actives 0.044% (n = 360,000). hiPSC single-cell survival, ATPlite luminescence; 100% = ROCK inhibitor wells, 0% = DMSO; in the data active means survival enhancement above about 18%;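 further: cells exposed to compounds for 16 hours before the ATP read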
Jurkat NFkB inh – lowers PMA/ionomycin-induced NF-kB signal in Jurkat cells; PMA/ionomycin-induced NF-kB luciferase reporter, luminescence; inhibition, % at 4 µM; actives 0.53% (n = 330,000); AID 435003; in the data active means inhibition above about 50%
H9c2 TAG inh – triacylglycerol accumulation inhibition | H9c2 cells, Nile Red lipid (TAG) fluorescence; cells loaded with 200 µM oleic acid | inhibition, % at 12.5 µM | actives 0.66% (n = 230,000) | AID 651582;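 active means pattern-corrected inhibition of lipid staining of at least 50% with the nuclear-stain viability signal not falling by more than 50%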;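 further: 0% = DMSO wells and 100% = triacsin C control wells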
Hep lipid drop – modulators of hepatic lipid droplet formation; AML12 mouse hepatocytes, oleate lipid droplets, BODIPY imaging; inhibition, % at 6.5 µM; actives 0.4% (n = 240,000);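 active means lipid droplet intensity inhibited by at least 50%, with more than 500 cells counted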
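Assay system: AML12 hepatocytes (mouse); Probe or stimulus: oleic acid at 100 µM to induce lipid droplet formation; Dosing: compound at 6.5 µM only; Schedule: compound with oleate, overnight; Detection: fluorescence imaging, 20x objective, two fields per well; Measure: % inhibition of lipid droplet signal.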
697 NFkB inh – inhibitors of the PMA/ionomycin-induced NF-kB reporter in 697 B cells; 697 B-cell NF-kB luciferase reporter, 16 h; inhibition, % at 4 µM; actives 0.33% (n = 330,000); AID 435022; in the data active means inhibition above about 35%
Gli-Sufu antag – blocks Gli-Sufu signaling in a luciferase reporter | Sufu-KO-LIGHT fibroblasts, Gli luciferase reporter luminescence | inhibition, % at 5 µM | actives 0.74% (n = 340,000) | AID 588413;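 active means inhibition above about 55%, limit read from the data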;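 further: 0% = DMSO-treated cells and 100% = wells with medium but no cells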
Gli-Sufu confirm – Gli-SUFU antagonism confirmation, single concentration | shares compounds with Gli-Sufu antag | Sufu-KO-LIGHT cells, Gli luciferase reporter, luminescence | inhibition, % at 5 µM | actives 40% (n = 2,500) | AID 602428;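 active means mean inhibition at 5 µM reaching about 45%, limit read from the data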;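 further: plate controls were DMSO-treated cells for no effect and wells lacking cells for full effect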
Gli cytotox – counter-screen for Gli-SUFU antagonists: cytotoxicity | shares compounds with Gli-Sufu antag | Sufu-KO-LIGHT cells cytotoxicity, ATP luminescence | cytotoxicity, % at 5 µM | actives 32% (n = 2,500);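 active means mean cytotoxicity at 5 µM above about 25%, limit read from the data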;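 further: cells exposed to compound overnight for roughly 16 to 18 hours; plate controls were DMSO wells with cells for no effect and medium without cells for full effect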
Wnt3a cs – counter-screen for Gli-SUFU antagonists: Wnt3a reporter inhibition; shares compounds with Gli-Sufu antag; Wnt-LIGHT cells, Wnt3a-driven luciferase reporter, luminescence; inhibition, % at 6.25 µM; actives 20% (n = 2,500);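 active means mean inhibition above about 25%, limit read from the data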
Numbers without * were called inactive; . = not tested or not shown.

SMILES	hiPSC survival	Jurkat NFkB inh	H9c2 TAG inh	Hep lipid drop	697 NFkB inh	Gli-Sufu antag	Gli-Sufu confirm	Gli cytotox	Wnt3a cs
O=C1CCC(C(=O)N(Cc2cccs2)C2(C(=O)NC3CCCCC3)CCCCC2)N1 (stereo not drawn)	-0.9	-14.2	3.2	15.5	-14.9	5.6	.	.	.
CN1CCN(C(=O)c2ccc(N3CCCC3=O)cc2)CC1	-2.2	-2.0	7.8	-6.0	-1.2	60.1*	19.9	-3.1	-9.4
CC(=O)c1ccc(NC(=O)Nc2ccc(NS(=O)(=O)c3ccc(C)cc3)cc2)cc1	0.8	1.5	-17.0	.	-6.2	75.2*	21.7	5.9	25.0*
Cc1cccc(NC(=S)NC2CC3CCCC(C2)N3Cc2ccccc2)c1C (stereo not drawn)	-3.1	-2.9	5.8	-17.7	-1.4	30.5	.	.	.
CCOc1ccc(NCC(=O)c2ccc(C)cc2)cc1	0.2	3.2	-34.4	17.5	2.0	60.9*	-4.7	20.9	-77.2
Cc1ccc(C(=O)C(C)OC(=O)c2ccc(Cl)nc2)cc1 (stereo not drawn)	-0.5	-1.6	0.3	.	0.0	-8.5	.	.	.
Cc1cc(-n2c(C)cc(C(=O)COc3cccnc3[N+](=O)[O-])c2C)no1	-0.3	-14.8	2.9	.	-15.7	0.5	.	.	.
CC1Cc2ccccc2N1S(=O)(=O)c1cccc(C(=O)N2CC(=O)Nc3ccccc32)c1 (stereo not drawn)	-0.4	1.3	1.6	-8.5	2.2	-34.1	.	.	.
COc1ccccc1NS(=O)(=O)c1cccc(C(=O)NNC(=O)c2ccc(O)c(Cl)c2)c1	0.2	-0.8	1.5	.	-1.7	-5.9	.	.	.
CCC1(OC(=O)CN(C)C)C(=O)OCc2c1cc1n(c2=O)Cc2cc3c(N)cccc3nc2-1 (stereo not drawn)	-4.5	.	15.8	.	.	64.2*	62.5*	35.6*	-60.6
Cc1ccc(SCC(=O)OC(C)C(=O)NC2(C#N)CCCCC2)cc1 (stereo not drawn)	0.3	0.7	18.0	.	-6.2	-2.9	.	.	.
CC(C)N(CCCNC(=O)C1CCC(CNS(=O)(=O)c2ccccc2)CC1)Cc1ccccc1 (stereo not drawn)	-0.5	-6.3	.	-12.0	-0.9	60.2*	27.5	18.2	-10.0
COc1ccc(-c2noc(CCCCC(=O)N3CCN(c4cc(C)ccc4C)CC3)n2)cc1	-0.2	.	-25.6	.	30.9	67.9*	72.9*	28.4*	29.5*
CC(C)(C)c1cc(C(=O)NNc2cc(C(F)(F)F)ccc2Cl)n(Cc2ccccc2)n1	4.2	-15.9	32.5	13.2	-75.2	4.8	.	.	.
CCCCn1c(CN(C)Cc2ccccc2)nc2c1c(=O)n(C)c(=O)n2C	-2.9	22.9	.	-2.8	-31.6	60.2*	52.4*	20.1	22.0
O=C(CN1C(=O)c2ccccc2S1(=O)=O)c1ccccc1	-2.5	-2.4	7.7	7.2	15.1	73.0*	80.1*	10.9	93.3*
Cc1ccc2nc(C)c3c(c2c1)OC(C(C)(Cl)Br)C3 (stereo not drawn)	-0.1	17.9	-11.2	15.8	-42.0	7.5	.	.	.
O=C(CCNC(=O)C1CCN(S(=O)(=O)c2ccccc2)CC1)NCc1ccc(Cl)cc1	-0.2	17.9	.	-1.8	2.1	-2.2	.	.	.
Cc1ccc(C)c(Oc2cc(NC(=O)CCCn3nc(C)c([N+](=O)[O-])c3C)cc([N+](=O)[O-])c2)c1	0.0	6.0	.	-5.1	0.9	50.2	17.1	12.4	-20.1
CC1=C(C(=O)OCC(C)C)C(c2cccc(F)c2)N2C(=O)C(C)SC2=N1 (stereo not drawn)	2.7	-10.8	-1.9	2.3	-6.5	65.3*	10.9	-3.4	-12.1
O=C(COc1ccccc1)Nc1ccc(OC(F)(F)C(F)F)c(NC(=O)COc2ccccc2)c1	1.6	-29.0	22.2	8.5	12.2	60.6*	3.5	1.9	-56.5
Cc1sc2ncnc(N3CCN(S(=O)(=O)c4ccccc4)CC3)c2c1C	-0.1	4.4	-35.0	.	-11.1	59.6*	53.6*	25.8*	30.4*
COc1ccc(CN2CCSCC2)c(OC)c1C	1.3	-7.5	-5.4	.	14.6	58.9*	16.9	13.2	-6.6
Cc1ccc2c(c1)nnn2C1CCN(S(=O)(=O)c2ccc(C(=O)N3C(C)CCCC3C)cc2)CC1 (stereo not drawn)	0.8	15.2	-120.8	.	-51.7	67.0*	69.5*	29.6*	18.4
CCC(C)Oc1cc(-c2ccnc(Nc3cccc(Cl)c3)n2)ccn1 (stereo not drawn)	0.2	26.9	-10.3	-9.6	-53.8	-8.4	.	.	.
SMILES	hiPSC survival	Jurkat NFkB inh	H9c2 TAG inh	Hep lipid drop	697 NFkB inh	Gli-Sufu antag	Gli-Sufu confirm	Gli cytotox	Wnt3a cs
CCOC(=O)[C@]12CCC=C1N(CCC1=CCCCC1)C(=O)[C@H](CC(=O)NCc1ccc(OC)c(OC)c1)C2	0.8	.	.	.	.	.	.	.	.
COc1ccccc1NS(=O)(=O)c1ccc2c(c1)CCN2C(=O)CCC(=O)O	-0.1	-5.4	.	5.3	0.4	54.5	17.1	7.1	3.2
CCOc1cc(CNCCCN2CCOCC2)cc(Cl)c1OCC(=O)NC(C)(C)C	-0.7	-8.2	.	.	1.4	-6.1	.	.	.
O=C(Nc1cc(Br)ccc1O)c1cc(-c2ccccc2)on1	-0.1	-32.3	.	.	-181.1	2.7	.	.	.
CCC(=O)c1ccc(OCC(O)Cn2c(C)nc3ccccc32)cc1 (stereo not drawn)	-3.3	29.1	-74.9	-21.2	-35.4	51.2	51.9*	22.5	-12.3
O=C(COc1cc2oc(=O)cc(-c3ccccc3)c2cc1Cl)NCc1ccccn1	0.0	5.2	.	26.5	1.9	52.7	7.1	22.1	8.0
Cn1cnnc1Sc1ccc(C(=O)OCC(=O)NCC(F)(F)F)cc1[N+](=O)[O-]	0.5	-0.1	-0.4	1.6	17.6	-0.5	.	.	.
COc1ccc(OC)c(NC(=O)C2CCN(S(=O)(=O)c3c(C)noc3C)CC2)c1	1.8	7.2	-2.1	-3.0	13.5	94.1*	24.9	-1.5	6.6
CCN(Cc1ccccc1)C(=O)COC(=O)c1cc(S(=O)(=O)Nc2ccccc2OC)ccc1O	-0.1	-6.0	0.0	.	3.4	57.7*	7.0	-3.0	-50.4
OCCC1CN(Cc2ccccc2O)CCN1CCCc1ccccc1 (stereo not drawn)	-0.2	0.5	-0.3	-0.5	4.6	54.0	30.0	-0.6	-42.9
O=C(CCCc1ccccc1)NCCc1ccccc1	-0.9	-22.1	5.6	-8.8	-3.4	-23.8	.	.	.
N#Cc1cc2cc3c(cc2nc1SCC(=O)OC1CCCCC1)OCO3	0.4	-20.7	17.9	.	-22.4	0.9	.	.	.
COC(=O)[C@]1(CC(C)C)N[C@H](c2ccc(SC3CCCCC3)c(OC)c2)[C@@H]2C(=O)N(C)C(=O)[C@@H]21	-1.8	22.2	20.0	.	12.9	-1.3	.	.	.

Assay outcomes (PubChem)
